Source: PubChem (several laboratories)
A selection: hits, their analogues and other compounds. The true share with any hit is near 2.7%.
M18AAP inhibitor: blocks P. falciparum M18 aspartyl aminopeptidase; recombinant PfM18AAP, H-Glu-NHMec fluorogenic cleavage; inhibition, % at 7.35 µM; hit rate 1.2% among 290,000; AID 1822;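 active means inhibition above the campaign mean inhibition over all tested compounds plus 3 SD, cut at about 28% in these data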;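 further: 0% = plate median of test compound wells and 100% = 2 mM ZnCl2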
TNF death inh: inhibitors of TNF-alpha induced necroptosis in Jurkat FADD-/- cells | Jurkat FADD-/- TNF necroptosis rescue, ATP luminescence, 24 h; 0 = TNF only, 100 = no-TNF cells | activation (protection from cell death), % at 10 µM | hit rate 0.068% among 220,000 | AID 463075;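 active means activation, meaning protection from cell death, of at least 50% relative to plate controls; inactive means activation below 50%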;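 further: necroptosis triggered by 40 ng/mL TNF-alpha added together with compound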
zVAD death inh: L929 zVAD cell death inhibition; L929 zVAD necroptosis rescue, ATP luminescence, 24 h; with zVAD 60 µM; hit rate 0.38% among 220,000; viability rescue, % at 10 µM;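 active means activation, scaled between plate controls, above about 75%, limit read from the data; inactive means activation under that limit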;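 further: 0% = zVAD with DMSO and 100% = DMSO alone without zVAD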
RBBP9 inhibitor: human RBBP9 hydrolase inhibition; inhibition, % at 7.94 µM; recombinant RBBP9, FP-Rh probe fluorescence polarization; O75884; hit rate 0.2% among 220,000; AID 1515;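 active means inhibition above the campaign mean of all tested compounds plus 3 SD, cut at about 14% in these data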;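 further: plate controls were DMSO wells with RBBP9 for no effect and wells lacking RBBP9 protein for full effect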
Target sequence (O75884 whole entry, looked up): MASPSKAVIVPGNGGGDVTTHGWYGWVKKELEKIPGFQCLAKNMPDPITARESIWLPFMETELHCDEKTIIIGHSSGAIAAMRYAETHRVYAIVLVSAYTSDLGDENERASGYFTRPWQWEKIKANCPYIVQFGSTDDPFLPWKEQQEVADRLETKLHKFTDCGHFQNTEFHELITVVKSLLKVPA
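System: RBBP9 protein / Quantity: 2.5 µM RBBP9 dispensing solution, before mixing / Also added: Serine-hydrolase probe FP-Rh, 375 nM pre-mixing / Dosing: 7.94 µM single dose, 0.794% DMSO / Timing: enzyme-compound preincubation 30 min, then probe labeling 45 min, 25 °C / Signal: FP readout at 525/598 nm / Controls: DMSO-treated enzyme wells and wells lacking RBBP9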
Wee1 degr inh: inhibitors of human Wee1 degradation; hit rate 1.2% among 220,000; reporter increase, % at 5 µM; HeLa Luc-Wee1K328M stability, luciferase luminescence; 100% = proteasome inhibitor MG132 effect; P30291; AID 1321;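 active means activation above the mean of all tested compounds plus 3 SD, set per screening run, cut at about 8.8% in these data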;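 further: cells exposed to compound for 20 h before luminescence read; 0% = DMSO alone and 100% = MG132 at 30 µM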
p97 inhibitor: blocks human p97 ATPase activity | P55072 | recombinant p97 ATPase, Kinase-Glo ATP luminescence, 3 h | inhibition, % at 8 µM | hit rate 0.42% among 220,000; in the data active means inhibition above about 15%;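 further: 0% = DMSO vehicle and 100% = wells lacking enzyme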
The depositor's hits bear a star; / = no result given.

SMILES | M18AAP inhibitor | TNF death inh | zVAD death inh | RBBP9 inhibitor | Wee1 degr inh | p97 inhibitor
O=C(COc1cccc2ccccc12)NNC(=O)CSCCO | 31* | 1 | 1 | -6 | 0 | -1
CCCCNc1cc(NC(C)=O)cc2cc(OC)c(OC)cc12 | 28* | -2 | 1 | -2 | 0 | 6
O=C(O)c1cccc(-n2cccc2/C=C2/NC(=O)N(c3ccc(Cl)cc3)C2=O)c1 | 4 | 1 | 1 | -7 | -2 | 18*
Nc1ccc(Oc2ncccn2)cc1 | 28* | / | / | / | / | /
CCOc1ccc(C(=S)N2CCCC2)cc1 | -4 | 0 | 1 | -7 | 1 | -2
Cc1ccc(-n2nnc3c(=O)n(CC(=O)NCc4ccccc4)cnc32)cc1 | -5 | -1 | 1 | -7 | 15* | 0
CCOC(=O)N1CCN(Cc2ccc(O)c3ncccc23)CC1 | -1 | -8 | -3 | 1 | -1 | 0
c1ccc(Cn2c[n+](Cc3ccccc3)c3ccccc32)cc1 | 0 | / | / | / | / | /
COc1ccc(C(=O)Nc2c(-c3cccs3)c(=O)c3ccccc3n2C)cc1 | -10 | 0 | 1 | -4 | -2 | 5
Cc1ccc(C)c(C(=O)COC(=O)c2cccc(N3C(=O)c4c(C)nc5ccccc5c4C3=O)c2)c1 | 0 | 1 | 2 | -2 | 9.0* | 0
O=C(NN=C1CCCC1)c1ccc(O)cc1O | 31* | / | / | / | / | /
CCOC(=O)c1c(NC(=O)CSc2nnc(C)o2)sc(C)c1C | 0 | 1 | 0 | 3 | 9.8* | 3
Clc1cccc(Cl)c1CSc1nnc(CN2CCOCC2)n1-c1ccccc1 | -19 | -1 | -1 | -3 | 11* | -6
COC(=O)c1sc2cc(=O)n(-c3cccc(C(F)(F)F)c3)nc2c1O | 31* | 0 | 0 | 9 | 0 | 5
CCOC(=O)/C=C(\C)Sc1cc(O)c2ccccc2c1O | -4 | -28 | 3 | 9 | 3 | 36*
COCCn1c(C(C)C)nc2ccccc21 | 1 | 2 | 0 | -3 | 4 | 5
COc1ccc(S(=O)(=O)N(C)c2ccc(C(=O)NCC3CCCO3)cc2)cc1OC (centres undefined) | -4 | / | / | / | / | /
NC(=S)NC1CC2CC1C1C=CCC21 (centres undefined) | -4 | 11 | 2 | -5 | 9.5* | 8
CC(=O)NC12CC3CC(C1)CC(C(=O)NCc1ccc(C)cc1)(C3)C2 | -8 | / | / | / | / | /
CN1CCC(=O)N([C@H](COc2ccccc2)Cc2ccccc2)CC1 | 8 | / | / | / | / | /
O=C(O)c1cccc(N/N=C/c2cn(-c3ccccc3)nc2-c2cccs2)c1 | 31* | -1 | 2 | -4 | 1 | 1
NNc1nc2c(Cl)c(Cl)ccc2s1 | 30* | 0 | 2 | 12 | 3 | 7
OCCN(Cc1ccccc1)Cc1cccc(F)c1 | 0 | 0 | 0 | -2 | 2 | -5
CCCCNC(=O)COC(=O)CCC(=O)c1ccc(Cl)cc1 | 0 | -1 | 4 | -7 | -3 | -2
O=C(NNC(=S)Nc1ccccc1)c1ccncc1 | 7 | -2 | 1 | -6 | -1 | 1
SMILES | M18AAP inhibitor | TNF death inh | zVAD death inh | RBBP9 inhibitor | Wee1 degr inh | p97 inhibitor
S=C(Nc1ccc(N2CCOCC2)cc1)Nc1ccc2nc(-c3ccco3)c(-c3ccco3)nc2c1 | 44* | -3 | 1 | 12 | -3 | 10
Cc1ccc(C(=O)CN(Cc2ccccc2)C2=NCCS2)cc1 | 2 | 3 | -1 | 4 | 10* | -3
N#CC(Cc1ccccc1OC(F)F)c1nc2ccccc2[nH]1 (centres undefined) | -6 | 2 | 0 | 4 | 1 | 3
COc1ccc(CNC(=O)c2ccc(=O)oc2)cc1OC | 3 | -1 | 1 | -7 | 9.4* | 5
COc1ccccc1NS(=O)(=O)c1cccc(NC(=O)NCCCl)c1 | -9 | 2 | -1 | 1 | 11* | 8
CCOC(CNC(=O)C(=O)Nc1cc2c3c(c1)CCN3C(=O)CC2)OCC | 6 | / | / | / | / | /
O=C(O)CSc1ccc(NC(=O)Nc2ccccc2F)cc1 | -9 | -7 | 0 | -4 | 2 | -17
CC(C)[C@@H](NC(=O)C1CCC(CNC(=O)[C@H](Cc2ccccc2)NC(=O)OC(C)(C)C)CC1)C(=O)O (some centres undefined) | 4 | / | / | / | / | /
O=C(CN1CCN(c2ccc(F)cc2)CC1)NCc1cccs1 | -1 | 1 | 1 | -1 | 9.0* | 1
CC(C)Oc1cccc(C(=O)Nc2ccc(Br)cc2F)c1 | 1 | 5 | 1 | 1 | 9.1* | 5
Cc1cc(C(=O)Nc2ccc(Nc3ccccc3)cc2)ccc1[N+](=O)[O-] | 6 | / | / | / | / | /
O=C(COc1ncnc2ccccc12)c1ccc2c(c1)OCCO2 | 4 | 1 | 2 | -6 | 3 | -2
CC(C)c1ccc(NC(=O)CSc2nc3ncccc3[nH]2)cc1 | -2 | / | / | / | / | /
O=C(Cn1cc(S(=O)(=O)Cc2cccc(F)c2)c2ccccc21)N1CCOCC1 | 1 | / | / | / | / | /
O=[N+]([O-])c1ccc(NCc2ccccc2)nc1 | 7 | 76* | 3 | -1 | 0 | -3
Cn1nnnc1SCc1ccccc1F | 2 | 25 | 77* | 1 | 0 | 0
CCOC(=O)N1CCN(Cc2ccc3c(c2)OCO3)CC1 | -1 | / | / | / | / | /
O=C(Cc1nc2ccccc2[nH]1)c1ccc(Br)cc1 | -22 | -1 | 0 | -14 | 1 | -7
CCN(CC)c1ccc(C=Nc2cccnc2Cl)c(O)c1 | 31* | / | / | / | / | /
COc1ccc(S(=O)(=O)Nc2ccccc2-c2nc3ccccc3[nH]c2=O)cc1 | 4 | / | / | / | / | /
CCN(CC)S(=O)(=O)c1cc([N+](=O)[O-])ccc1N1CCC(C(N)=O)CC1 | -12 | -2 | 1 | -2 | 0 | 0
CCSc1ncc(/C=N/Nc2ccc([N+](=O)[O-])cc2)n1C | -12 | 1 | 1 | 4 | 9.6* | 0
C/C(=N\NC(=O)c1c(C)nc2ccccn12)c1ccc(O)cc1O | 29* | / | / | / | / | /
O=C(O)C(Cc1ccccc1)N1C(=O)/C(=C/C=C/c2ccco2)SC1=S (centres undefined) | 13 | -3 | -1 | 5 | 3 | 27*
CCOC(=O)CC1C(=O)NCCN1S(=O)(=O)c1ccc(F)cc1 (centres undefined) | 0 | -1 | 0 | -3 | 2 | -3
